This passage reports inhibition results from PubChem BioAssay AID1451 (NMMLSC, 2008).

The test has as its target ATP-dependent translocase ABCB1 (Homo sapiens) (UniProt P08183). Kind of test: ABCB1 efflux pump inhibitors, confirmation, cell-based, single point, ABCG2 counter-screen (AID 1451).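 Note: 0% = DMSO and 100% = nicardipine full pump inhibition.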 The settings on record: CCRF-Adr cells, JC-1 efflux, flow cytometry; at 6.6 µM; stronger effect = higher value. Summed up:
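Material: ABCB1-expressing CCRF-Adr cells. Quantity: 3 million cells per mL final in well. Reagent: JC-1 fluorescent efflux-pump substrate. Compound: single test-compound dose, 6.6 µM final. Schedule: 10 min exposure, 25 °C. Measured by: flow cytometry, 530 nm emission. Controls: nicardipine as high control, DMSO as low control.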

By inhibition is commonly meant the relative decrease from the control value, in per cent.

The structures appear in SMILES notation. This is one part of the list. Values without a mark were called inactive.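 Rule for the calls: active = inhibition of pump activity above 50%; inactive = the rest.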

ATP-dependent translocase ABCB1 (Homo sapiens), sequence (P08183 whole entry, looked up): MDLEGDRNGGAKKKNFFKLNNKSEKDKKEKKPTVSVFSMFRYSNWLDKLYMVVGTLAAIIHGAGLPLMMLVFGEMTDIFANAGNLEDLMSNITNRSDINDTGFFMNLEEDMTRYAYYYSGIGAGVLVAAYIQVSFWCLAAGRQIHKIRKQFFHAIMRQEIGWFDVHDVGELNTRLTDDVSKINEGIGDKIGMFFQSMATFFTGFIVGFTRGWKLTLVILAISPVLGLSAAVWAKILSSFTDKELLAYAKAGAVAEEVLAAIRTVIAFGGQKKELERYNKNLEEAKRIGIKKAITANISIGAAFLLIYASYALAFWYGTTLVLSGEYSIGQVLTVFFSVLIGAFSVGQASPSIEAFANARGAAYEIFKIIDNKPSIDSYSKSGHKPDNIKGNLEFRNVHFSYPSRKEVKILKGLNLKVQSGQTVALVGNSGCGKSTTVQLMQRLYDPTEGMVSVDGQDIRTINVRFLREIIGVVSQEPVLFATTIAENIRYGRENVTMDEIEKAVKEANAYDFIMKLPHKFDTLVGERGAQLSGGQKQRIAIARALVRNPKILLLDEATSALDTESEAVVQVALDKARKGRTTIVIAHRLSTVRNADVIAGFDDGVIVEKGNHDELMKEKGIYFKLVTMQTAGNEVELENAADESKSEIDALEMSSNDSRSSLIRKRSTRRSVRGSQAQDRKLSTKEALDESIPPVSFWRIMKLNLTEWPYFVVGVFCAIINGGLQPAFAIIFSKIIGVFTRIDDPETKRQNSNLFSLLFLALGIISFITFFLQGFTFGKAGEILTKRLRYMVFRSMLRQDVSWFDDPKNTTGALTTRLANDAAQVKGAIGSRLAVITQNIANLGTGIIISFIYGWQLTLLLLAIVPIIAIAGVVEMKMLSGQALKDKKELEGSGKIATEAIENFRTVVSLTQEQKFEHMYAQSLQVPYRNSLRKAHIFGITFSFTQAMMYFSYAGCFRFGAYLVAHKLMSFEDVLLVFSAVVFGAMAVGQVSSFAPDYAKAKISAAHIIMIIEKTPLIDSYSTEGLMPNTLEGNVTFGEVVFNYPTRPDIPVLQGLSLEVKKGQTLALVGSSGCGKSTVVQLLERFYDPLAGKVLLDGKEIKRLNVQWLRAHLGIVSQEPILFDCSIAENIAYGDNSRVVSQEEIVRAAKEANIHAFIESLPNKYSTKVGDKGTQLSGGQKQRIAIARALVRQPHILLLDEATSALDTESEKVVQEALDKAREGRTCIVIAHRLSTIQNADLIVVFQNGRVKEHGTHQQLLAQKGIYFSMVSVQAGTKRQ

Regarding `COC(=O)COc1cc(C)cc2oc(=O)c3c(c12)CCCC3`, the inhibition was 1.84%.
